Published values of several laboratories.
Compare with care: the assays were run in different laboratories. Converted amounts (≈) assume the structure as drawn.

CC(C)CN(C[C@@H](O)[C@H](Cc1ccccc1)NC(=O)O[C@H]1CO[C@H]2OCC[C@H]21)S(=O)(=O)c1ccc(N)cc1
IC50 (Human immunodeficiency virus 1; viral replication; T-lymphoid): 1.6 nM

CC(C)CN(C[C@@H](O)[C@H](Cc1ccccc1)NC(=O)O[C@H]1CO[C@H]2OCC[C@H]21)S(=O)(=O)c1ccc(N)cc1
IC50 (Human immunodeficiency virus 1; viral replication, inhibitor; MT2): 1.6 nM

COC(=O)c1cc(-c2ccc(NC(=O)Nc3ccc(Cl)c(Cl)c3)cc2)on1
MIC (Mycolicibacterium fortuitum; microbial growth, broth dilution; ATCC6841; 48 h): > 64 µg/mL

CC(C)CN(C[C@@H](O)[C@H](Cc1ccccc1)NC(=O)O[C@H]1CO[C@H]2OCC[C@H]21)S(=O)(=O)c1ccc(B(O)O)cc1
IC50 (Human immunodeficiency virus 1; viral replication, inhibitor; MT2): 49 nM

Cc1ccnc2c1NC(=O)c1cccnc1N2C1CC1
IC90 (Human immunodeficiency virus 1; viral replication; human PBMC; clinical isolate): 242 nM

CC[C@H](C)C[C@H](C)CCCCCCCCC(=O)N[C@H]1C[C@@H](O)[C@@H](NCCN)NC(=O)[C@@H]2[C@@H](O)CCN2C(=O)[C@H]([C@H](O)CCN)NC(=O)[C@H]([C@H](O)[C@@H](O)c2ccc(O)cc2)NC(=O)[C@@H]2C[C@@H](O)CN2C(=O)[C@H]([C@@H](C)O)NC1=O
MIC (Clavispora lusitaniae; microbial growth, broth dilution; MY1396): 0.25 µg/mL (≈ 0.229 µM)

COC(=O)c1cc(-c2cccc(NC(=O)Nc3c(C)cccc3C)c2)on1
MIC (Mycolicibacterium fortuitum; microbial growth, broth dilution; ATCC6841; 48 h): > 64 µg/mL

CC(C)Nc1cccnc1N1CCN(C(=O)c2cc3cc(NS(C)(=O)=O)ccc3[nH]2)CC1
IC90 (Human immunodeficiency virus 1; viral replication, inhibitor; human PBMC; clinical isolate): 57.6 nM
